Assay results pooled from the literature.
Each line is one published result; the experiments were not run side by side.
Target: Serine/threonine-protein kinase 38 (STK38, Homo sapiens, UniProt Q15208)

| SMILES | test | system | conditions | endpoint | value |
| --- | --- | --- | --- | --- | --- |
| CC1(C)NC(=O)c2[nH]c3c(Cl)c(Cl)ccc3c2C1C#N (stereo not shown) | thermal stability, DSF |  | 10 µM | ΔTm | -0.1 °C |
| O=C(Nc1cnn(-c2csc(C(=O)NC3COC3)c2)c1)Nc1ccccc1Cl | enzyme activity, inhibitor |  | 5 µM | remaining activity | 99.2% |
| O=S(=O)(NC1CCC(c2cc(F)ccc2F)(S(=O)(=O)c2ccc(Cl)cc2)CC1)C(F)(F)F (stereo not shown) | cell-free assay, competition with immobilised ligand |  | 1 µM | remaining binding | 100% |
| C[S+]([O-])c1ccc(-c2nc(-c3ccncc3)c(-c3ccc(F)cc3)[nH]2)cc1 (stereo not shown) | cell-free assay |  | 0.5 µM | remaining signal | 105% |
| CCN1CCN(Cc2ccc(NC(=O)c3ccc(C)c(/C=C/c4cnc5[nH]ccc5c4OC)c3)cc2C(F)(F)F)CC1 | target engagement in cells, inhibitor, chemoproteomics | A-375 | 0.5 µM | inhibition | -0.843% |
| Cc1ccc(C(=O)Nc2ccc(CN3CCN(C)CC3)c(C(F)(F)F)c2)cc1C#Cc1cnc2cccnn12 | enzyme activity, inhibitor |  | 23.5 nM | remaining activity | 78% |
| O=C1Nc2ccc(Cl)cc2C1=Cc1cc(Cl)c(O)c(Cl)c1 | cell-free assay |  | 0.5 µM | remaining signal | 85.4% |
| CN([C@@H]1CCc2c(CC(=O)O)c3cc(S(C)(=O)=O)ccc3n2C1)S(=O)(=O)c1ccc(F)cc1 | cell-free assay, competition with immobilised ligand |  | 1 µM | remaining binding | 85% |
| Cn1c2c(c3ccc(Cl)c(Cl)c31)C(C#N)C1(CCOCC1)NC2=O (stereo not shown) | thermal stability, DSF |  | 10 µM | ΔTm | 0 °C |
| Cc1nc(Cc2cccc(C(F)(F)F)c2)sc1-c1ccc(C(N)=O)nc1 | cell-free assay, competition with immobilised ligand |  | 1 µM | remaining binding | 81% |
| Cn1c2c(Cl)c(Cl)ccc2c2cc(N)[nH]c(=O)c21 | thermal stability, DSF |  | 10 µM | ΔTm | -0.2 °C |
| NS(=O)(=O)c1cc(NC(=O)C2(c3ccccc3Cl)CC2)ccc1Oc1cccc(Cl)c1 | cell-free assay, competition with immobilised ligand |  | 1 µM | remaining binding | 81% |
| Cn1c2c(Cl)c(Cl)ccc2c2cc[nH]c(=O)c21 | thermal stability, DSF |  | 10 µM | ΔTm | 0 °C |
| Cc1c(NC(=O)c2cc(C(N)=O)nc3cc(F)ccc23)c(C(F)(F)F)nn1Cc1ccc(C#N)cc1 | cell-free assay, competition with immobilised ligand |  | 1 µM | remaining binding | 94% |
| Cc1sc(C(=O)NC2COC2)cc1-n1cc(NC(=O)Nc2c(F)cccc2Cl)cn1 | enzyme activity, inhibitor |  | 10 µM | remaining activity | 91.5% |
| N#CC1c2c([nH]c3c(Cl)c(Cl)ccc23)C(=O)NC12CCCCC2 (racemic) | thermal stability, DSF |  | 10 µM | ΔTm | 0.6 °C |
| CCN1CCN(Cc2ccc(NC(=O)c3ccc(C)c(Oc4ccnc5[nH]ccc45)c3)cc2C(F)(F)F)CC1 | target engagement in cells, inhibitor, chemoproteomics | A-375 | 50 nM | inhibition | -11.4% |
| Nc1ncnc2occ(-c3ccc(NC(=O)Nc4cc(C(F)(F)F)ccc4F)cc3)c12 | cell-free assay, inhibitor |  | 20 µM | remaining signal | 31% |
| CCC1(CC)NC(=O)c2c(c3ccc(Cl)c(Cl)c3n2C)C1C#N (stereo not shown) | thermal stability, DSF |  | 10 µM | ΔTm | 1.1 °C |
